# High-throughput results deposited in PubChem by Broad Institute.
# Xi reactivation: activators of X-chromosome reactivation in mouse fibroblasts. AID 743238. 360,000 compounds, 0.055% hits. activation, % at 7.58 µM. XiGFP mouse fibroblasts, % GFP-positive cells imaging, 3 d; cells co-treated with 5-aza-dC sensitizer; scaled so ellipticine positive control = 100%;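 active means mean normalized replicate activation at least 10% and every replicate at or above 10%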;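 further: 0% = median of on-plate neutral control wells and 100% = ellipticine 6 µM median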
#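 Material: SV40-immortalized XiGFP fibroblast cells, line 68-5-11 | Buffer or medium: DMEM containing 5-aza-dC | Dosing: One concentration, pinned | Times: 3 d treatment, 15 min room-temperature fixation | Controls: Ellipticine 6 µM positive control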
# E-sel inducer: E-selectin induction on HUVECs. P16581. HUVEC E-selectin immunofluorescence imaging; normalized: neutral wells 0, TNF-alpha wells 100. activation, % at 7.58 µM. 260,000 compounds, 0.37% hits;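 active means mean E-selectin-positive cell signal at least 10% of the positive control, reached in at least 60% of replicates, without over 20% cell loss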
# Target sequence (P16581 whole entry, looked up): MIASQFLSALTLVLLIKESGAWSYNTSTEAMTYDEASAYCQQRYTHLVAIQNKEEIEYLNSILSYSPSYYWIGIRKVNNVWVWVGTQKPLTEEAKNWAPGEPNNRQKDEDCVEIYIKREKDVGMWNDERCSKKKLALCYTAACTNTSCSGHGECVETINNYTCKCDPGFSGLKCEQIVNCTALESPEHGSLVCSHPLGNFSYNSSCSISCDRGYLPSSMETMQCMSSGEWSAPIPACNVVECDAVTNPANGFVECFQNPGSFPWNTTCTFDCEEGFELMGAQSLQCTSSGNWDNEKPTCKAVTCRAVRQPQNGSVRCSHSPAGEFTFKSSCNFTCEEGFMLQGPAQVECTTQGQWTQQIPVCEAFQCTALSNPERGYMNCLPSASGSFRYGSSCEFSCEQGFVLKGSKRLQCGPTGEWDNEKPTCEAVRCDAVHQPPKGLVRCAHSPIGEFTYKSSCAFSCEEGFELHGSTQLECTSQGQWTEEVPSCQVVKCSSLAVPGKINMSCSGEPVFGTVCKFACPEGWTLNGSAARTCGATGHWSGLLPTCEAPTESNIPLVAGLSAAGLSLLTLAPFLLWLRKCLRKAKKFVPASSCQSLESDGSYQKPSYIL
#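 Test system: HUVEC | Signal: Immunofluorescence imaging | Read-out: Percent E-selectin-positive cells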
# F508del corr: correctors of CFTR F508del function in bronchial epithelial cells; CFBE cells, YFP halide quenching; stimulated with forskolin plus potentiator P3; % fluorescence drop versus neutral controls; activity (quench increase), % at 7.58 µM; 350,000 compounds, 0.36% hits; AID 720511;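 active means mean added fluorescence quench of at least 8% versus neutral control, with both replicates also reaching 8%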;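 further: cells transiently co-express mutant CFTR-F508del with the halide-sensitive YFP; corrector assay measuring rescue of mutant channel to the surface after 24 h compound exposure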
# Active calls of the source: *; nt = no result given. Shown are actives, neighbours in structure and some others; about 0.61% of the full set was active somewhere.
SMILES,Xi reactivation,E-sel inducer,F508del corr
CCOc1ccccc1N1CCN(C(=O)CC(C)(C)C)CC1,0,4,-3
CC(C)C[C@H]1CN([C@@H](Cc2ccc(O)cc2)CN2CCC[C@H]2CN2C(=O)C(=O)NC[C@@H]2Cc2ccccc2)C(=O)C(=O)N1CC1CCCCC1,0,0,8.4*
CC(=O)N(C)C[C@H]1Oc2cc(-c3ccc(C)cc3)ccc2S(=O)(=O)N([C@@H](C)CO)C[C@H]1C,0,nt,-2
CC(C)NC(=O)Nc1ccc2c(c1)C(=O)N([C@H](C)CO)C[C@@H](C)[C@@H](CN(C)S(=O)(=O)c1cn(C)cn1)OCCCC[C@H](C)O2,0,nt,3
COc1ccccc1CNC(=O)C[C@@H]1C[C@@H]2c3cc(NC(=O)Nc4ccc(C(F)(F)F)cc4)ccc3O[C@@H]2[C@@H](CO)O1,0,nt,nt
CCOc1cccc(C2C(C(=O)c3ccco3)=C(O)C(=O)N2c2nnc(C)s2)c1 (centres undefined),0,0,3
CN(CC(=O)Nc1ccc2c(c1)OCO2)CC(=O)Nc1ccc(F)c(F)c1F,0,nt,1
NC(=O)N=Nc1c2[nH]c3ccccc3nc-2c2ccccc12,0,nt,22*
CO[C@@H]1CN(C)C(=O)c2ccc(NC(=O)C3CCOCC3)cc2OC[C@H](C)N(C(=O)c2ccccc2)C[C@H]1C,0,0,-4
C[C@H](CO)N1C[C@H](C)[C@H](CN(C)S(=O)(=O)c2ccccc2)OCCCC[C@H](C)Oc2ccc(NS(=O)(=O)c3ccc(Cl)cc3)cc2C1=O,0,0,2
Cc1cc([N+](=O)[O-])nn1CC(=O)N1CCOCC1,0,0,1
Cc1cc2c(cc1C)C(c1ccccc1OC(C)C)CC(=O)N2 (centres undefined),0,1,12*
C[C@H](CO)N1C[C@H](C)[C@H](CN(C)Cc2ccccc2)Oc2c(NC(=O)Nc3cccc4ccccc34)cccc2C1=O,0,0,-1
Cc1c(NS(=O)(=O)c2cc(C(=O)Nc3ccc(F)cc3Cl)ccc2Cl)c(=O)n(-c2ccccc2)n1C,0,0,-1
COC(=O)c1ccc(C(=O)NC2CCCc3c2cnn3-c2cc(F)cc(F)c2)nc1 (centres undefined),0,nt,9.6*
O=C(Nc1ccc(F)cc1)N1CCCCN2[C@H](C1)[C@H](c1ccc(-c3cccc(F)c3)cc1)[C@@H]2CO,1,0,8.9*
CCC(CC)NC(=O)Nc1ccc(F)c(Cl)c1,0,27*,nt
COc1ccc(NC(=O)Nc2ccc3c(c2)C(=O)N([C@@H](C)CO)C[C@H](C)[C@@H](CN(C)Cc2ccncc2)OCCCC[C@@H](C)O3)cc1,0,0,1
O=C(NN1CCOCC1)c1ccc(Cl)cc1[N+](=O)[O-],0,45*,2
CC(=O)Oc1ccc(-n2c(=O)c3ccccc3c3ccccc3c2=O)cc1,0,nt,6
Cc1ccc(-c2nn(-c3ccccn3)c(=O)c3ccccc23)cc1,0,0,-2
C[C@@H]1CN([C@H](C)CO)C(=O)CCCn2cc(nn2)CO[C@@H]1CN(C)S(=O)(=O)c1ccccc1,0,0,-3
CN(C)CC#Cc1ccc([C@H]2[C@@H](CO)N3CCCCN(C(=O)Nc4cc(F)ccc4F)C[C@@H]23)cc1,0,0,-5
C[C@@H]1CN([C@@H](C)CO)C(=O)c2cc(NS(=O)(=O)c3ccc(F)cc3)ccc2O[C@@H](C)CCCCO[C@@H]1CN(C)Cc1ccc2c(c1)OCO2,0,nt,2
Cc1noc(C)c1S(=O)(=O)Nc1ccc2c(c1)C(=O)N([C@H](C)CO)C[C@@H](C)[C@@H](CN(C)Cc1ccc3c(c1)OCO3)OCCCC[C@@H](C)O2,-1,0,5
SMILES,Xi reactivation,E-sel inducer,F508del corr
C[C@H]1CN([C@@H](C)CO)C(=O)c2ccccc2-c2ccccc2CO[C@H]1CN(C)S(=O)(=O)c1ccc(C#N)cc1,0,0,0
Cc1ccc(-c2nc(CSCC(=O)Nc3cc(C)on3)c(C)o2)cc1,1,0,8.4*
COc1ccc(CNc2ncnc3c2[nH]c2ccccc23)cc1,0,nt,4
CCNc1nc(NC(C)(C)C)nc(Oc2ccc(=O)n(-c3ccccc3)n2)n1,0,43*,2
O=C(CSc1ccc2c(c1)OCCO2)N1CCN(c2ccccc2O)CC1,0,nt,-3
COc1cc(/C=N/NC(=O)c2ccc(COc3ccccc3Cl)o2)cc(Br)c1O,0,nt,nt
Cc1ccc(S(=O)(=O)N(C)C[C@H]2Oc3ccc(N(C)C)cc3C(=O)N([C@@H](C)CO)C[C@@H]2C)cc1,2,47*,-3
Cc1noc(C)c1S(=O)(=O)N(C)C[C@H]1Oc2ccc(NS(C)(=O)=O)cc2CC(=O)N([C@@H](C)CO)C[C@H]1C,0,28*,-3
C[C@@H]1CN([C@H](C)CO)C(=O)c2cc(NC(=O)c3ccncc3)ccc2O[C@@H](C)CCCCO[C@H]1CN(C)C(=O)c1ccncc1,0,0,0
Nc1[nH]c2cc([N+](=O)[O-])ccc2c1-c1ccccn1,100*,nt,-4
C[C@H](CO)N1C[C@H](C)[C@@H](CN(C)CC2CC2)Oc2c(NC(=O)c3cnccn3)cccc2C1=O,0,5,4
Cc1[nH]c2ccc(C(=O)N3CCN(c4ccccc4Cl)CC3)cc2c1C,0,nt,1
Cc1c2ccncc2cc2c1[nH]c1ccccc12,0,3,12*
CN1CCN(S(=O)(=O)c2cccc(C(=O)Nc3cc(Cl)ccc3N3CCOCC3)c2)CC1,1,nt,5
COc1cccc(C(=O)N2c3cc(C)ccc3OCC2C(C)(C)C)c1 (centres undefined),0,0,-1
COc1ccc2c3c(n(C)c2c1)[C@H](CO)N(Cc1cccc(F)c1)CC31CN(C(=O)Cc2ccccc2)C1,0,0,-5
CN(C)c1ccc(C=c2c3ccccc3n3c2c2c([n+]3C)CCCC2)cc1,0,68*,2
COc1ccc2c3c(cccc13)C(=O)N(O)C2=O,0,0,nt
O=C(C[C@@H]1CC[C@@H](NC(=O)CN2CCOCC2)[C@H](CO)O1)NC1CCCCC1,-1,0,1
